Source: ChEMBL document CHEMBL4689842, “EUbOPEN Chemogenomics Library wave 1” (2021)

Tested on: HEK-293T
Assay: Multiplex assay against HEK293T;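 as to Population Tubulin-Different-Phenotype (%): share of the cells with healthy nuclei that show this phenotype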
Format: toxicity, cell-based
Conditions: human
Summary of the method: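 Compound was added to live cells that had been stained at seeding with Hoechst33342, BioTracker Green Microtubule Cytoskeleton Dye, MitoTracker Red and Annexin V Alexa Fluor 680, and imaging followed on a CQ1 microscope at 37°C and 5% CO2. CellPathfinder machine-learning gating divided cells into Hoechst high-intensity objects or normal cells, normal cells into healthy, pyknosed or fragmented nuclei, and pyknosed cells into mitotic or apoptotic. Tubulin, mitochondrial-mass and membrane-permeability phenotypes are per cents of healthy-nucleus cells.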

[1] = 12 h, 1 µM, compound concentration 1 uM, replicate 1
[2] = 12 h, 1 µM, compound concentration 1 uM, replicate 2
[3] = 12 h, 10 µM, compound concentration 10 uM, replicate 1
[4] = 12 h, 10 µM, compound concentration 10 uM, replicate 2
[5] = 24 h, 1 µM, compound concentration 1 uM, replicate 1
[6] = 24 h, 1 µM, compound concentration 1 uM, replicate 2
[7] = 24 h, 10 µM, compound concentration 10 uM, replicate 1
[8] = 24 h, 10 µM, compound concentration 10 uM, replicate 2
[9] = 48 h, 1 µM, compound concentration 1 uM, replicate 1
[10] = 48 h, 1 µM, compound concentration 1 uM, replicate 2
[11] = 48 h, 10 µM, compound concentration 10 uM, replicate 1
[12] = 48 h, 10 µM, compound concentration 10 uM, replicate 2

C=C1/C(=C\C=C2/CCC[C@]3(C)[C@@H]([C@H](C)/C=C/[C@H](C)C(C)C)CC[C@@H]23)C[C@@H](O)C[C@@H]1O [DOXERCALCIFEROL]
Population Apoptotic (%) [1]: 53% | Population Fragmented Nuclei (%) [1]: 17% | Population Healthy Nuclei (%) [1]: 26% | Population Hoechst High Intensity Objects (%) [1]: 23% | Population Membrane Permeable-Phenotype (%) [1]: 3% | Population Mitochondria Different-Phenotype (%) [1]: 78% | Population Mitotic Cells (%) [1]: 46% | Population Normal (%) [1]: 76% | Population Pyknosed Nuclei (%) [1]: 55% | Population Tubulin-Different-Phenotype (%) [1]: 12% | Total Cell Count [1]: 156 | Population Apoptotic (%) [2]: 10% | Population Fragmented Nuclei (%) [2]: 7% | Population Healthy Nuclei (%) [2]: 44% | Population Hoechst High Intensity Objects (%) [2]: 2% | Population Membrane Permeable-Phenotype (%) [2]: 4% | Population Mitochondria Different-Phenotype (%) [2]: 11% | Population Mitotic Cells (%) [2]: 89% | Population Normal (%) [2]: 97% | Population Pyknosed Nuclei (%) [2]: 48% | Population Tubulin-Different-Phenotype (%) [2]: 11% | Total Cell Count [2]: 240 | Population Apoptotic (%) [3]: 50% | Population Fragmented Nuclei (%) [3]: 15% | Population Healthy Nuclei (%) [3]: 25% | Population Hoechst High Intensity Objects (%) [3]: 16% | Population Membrane Permeable-Phenotype (%) [3]: 2% | Population Mitochondria Different-Phenotype (%) [3]: 71% | Population Mitotic Cells (%) [3]: 49% | Population Normal (%) [3]: 83% | Population Pyknosed Nuclei (%) [3]: 59% | Population Tubulin-Different-Phenotype (%) [3]: 34% | Total Cell Count [3]: 180 | Population Apoptotic (%) [4]: 13% | Population Fragmented Nuclei (%) [4]: 7% | Population Healthy Nuclei (%) [4]: 35% | Population Hoechst High Intensity Objects (%) [4]: 3% | Population Membrane Permeable-Phenotype (%) [4]: 6% | Population Mitochondria Different-Phenotype (%) [4]: 20% | Population Mitotic Cells (%) [4]: 86% | Population Normal (%) [4]: 96% | Population Pyknosed Nuclei (%) [4]: 56% | Population Tubulin-Different-Phenotype (%) [4]: 23% | Total Cell Count [4]: 211 | Population Apoptotic (%) [5]: 52% | Population Fragmented Nuclei (%) [5]: 22% | Population Healthy Nuclei (%) [5]: 27% | Population Hoechst High Intensity Objects (%) [5]: 23% | Population Membrane Permeable-Phenotype (%) [5]: 0% | Population Mitochondria Different-Phenotype (%) [5]: 63% | Population Mitotic Cells (%) [5]: 47% | Population Normal (%) [5]: 76% | Population Pyknosed Nuclei (%) [5]: 50% | Population Tubulin-Different-Phenotype (%) [5]: 30% | Total Cell Count [5]: 170 | Population Apoptotic (%) [6]: 10% | Population Fragmented Nuclei (%) [6]: 7% | Population Healthy Nuclei (%) [6]: 59% | Population Hoechst High Intensity Objects (%) [6]: 3% | Population Membrane Permeable-Phenotype (%) [6]: 9% | Population Mitochondria Different-Phenotype (%) [6]: 5% | Population Mitotic Cells (%) [6]: 89% | Population Normal (%) [6]: 96% | Population Pyknosed Nuclei (%) [6]: 32% | Population Tubulin-Different-Phenotype (%) [6]: 12% | Total Cell Count [6]: 305 | Population Apoptotic (%) [7]: 39% | Population Fragmented Nuclei (%) [7]: 20% | Population Healthy Nuclei (%) [7]: 26% | Population Hoechst High Intensity Objects (%) [7]: 18% | Population Membrane Permeable-Phenotype (%) [7]: 7% | Population Mitochondria Different-Phenotype (%) [7]: 78% | Population Mitotic Cells (%) [7]: 60% | Population Normal (%) [7]: 81% | Population Pyknosed Nuclei (%) [7]: 52% | Population Tubulin-Different-Phenotype (%) [7]: 58% | Total Cell Count [7]: 191 | Population Apoptotic (%) [8]: 25% | Population Fragmented Nuclei (%) [8]: 9% | Population Healthy Nuclei (%) [8]: 56% | Population Hoechst High Intensity Objects (%) [8]: 1% | Population Membrane Permeable-Phenotype (%) [8]: 10% | Population Mitochondria Different-Phenotype (%) [8]: 7% | Population Mitotic Cells (%) [8]: 74% | Population Normal (%) [8]: 98% | Population Pyknosed Nuclei (%) [8]: 34% | Population Tubulin-Different-Phenotype (%) [8]: 37% | Total Cell Count [8]: 255 | Population Apoptotic (%) [9]: 46% | Population Fragmented Nuclei (%) [9]: 19% | Population Healthy Nuclei (%) [9]: 33% | Population Hoechst High Intensity Objects (%) [9]: 16% | Population Membrane Permeable-Phenotype (%) [9]: 0% | Population Mitochondria Different-Phenotype (%) [9]: 34% | Population Mitotic Cells (%) [9]: 53% | Population Normal (%) [9]: 83% | Population Pyknosed Nuclei (%) [9]: 47% | Population Tubulin-Different-Phenotype (%) [9]: 36% | Total Cell Count [9]: 180 | Population Apoptotic (%) [10]: 9% | Population Fragmented Nuclei (%) [10]: 7% | Population Healthy Nuclei (%) [10]: 81% | Population Hoechst High Intensity Objects (%) [10]: 3% | Population Membrane Permeable-Phenotype (%) [10]: 4% | Population Mitochondria Different-Phenotype (%) [10]: 2% | Population Mitotic Cells (%) [10]: 90% | Population Normal (%) [10]: 97% | Population Pyknosed Nuclei (%) [10]: 11% | Population Tubulin-Different-Phenotype (%) [10]: 14% | Total Cell Count [10]: 601 | Population Apoptotic (%) [11]: 42% | Population Fragmented Nuclei (%) [11]: 23% | Population Healthy Nuclei (%) [11]: 35% | Population Hoechst High Intensity Objects (%) [11]: 17% | Population Membrane Permeable-Phenotype (%) [11]: 5% | Population Mitochondria Different-Phenotype (%) [11]: 35% | Population Mitotic Cells (%) [11]: 57% | Population Normal (%) [11]: 82% | Population Pyknosed Nuclei (%) [11]: 40% | Population Tubulin-Different-Phenotype (%) [11]: 33% | Total Cell Count [11]: 193 | Population Apoptotic (%) [12]: 22% | Population Fragmented Nuclei (%) [12]: 9% | Population Healthy Nuclei (%) [12]: 79% | Population Hoechst High Intensity Objects (%) [12]: 2% | Population Membrane Permeable-Phenotype (%) [12]: 6% | Population Mitochondria Different-Phenotype (%) [12]: 4% | Population Mitotic Cells (%) [12]: 77% | Population Normal (%) [12]: 97% | Population Pyknosed Nuclei (%) [12]: 11% | Population Tubulin-Different-Phenotype (%) [12]: 24% | Total Cell Count [12]: 475
